Results from ChEMBL document CHEMBL1145237, “Amide derivatives of 9,11-seco-estra-1,3,5(10)-trien-11-oic acid as modified orally active estrogen agonists with moderate antagonistic activity” (Bioorg Med Chem Lett, 2005).

Experiments:
[1] = biological target: T1, Estrogen receptor (Rattus norvegicus) (UniProt P06211+Q62986)
[2] = biological target: T1, Estrogen receptor (Rattus norvegicus); experiment: Relative binding affinity for immature rat cytosolic estrogen receptor; assay type: protein assay
Method in brief: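 Rat uterine cytosol receptor (20–21-day-old animals, pH 7.4 Tris-EDTA buffer) was incubated in triplicate for 18 h at 4 °C with fixed [3H]-estradiol and graded competitor concentrations, with DMF ≤5% final. Bound ligand was separated with dextran-coated charcoal and counted. Percent bound versus log concentration was plotted, and the 50%-inhibition concentration was compared with that of estradiol to give RBA.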

[3] = biological target: T1, Estrogen receptor (Rattus norvegicus); experiment: Estrogenic activity in rat uterine weight assay; assay type: functional
[4] = biological target: T1, Estrogen receptor (Rattus norvegicus); experiment: Estrogenic activity as percent gain in rat uterine weight at 10 mg/kg/day; assay type: functional, organism-based
Method in brief: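 Immature female rats were dosed orally once daily on days 28–30 of age at 10 mg/kg, with a vehicle-only control group. At autopsy on day 31, 24 h after the last dose, vaginal opening and vaginal-smear cornification were scored, and the blotted uterus was weighed fresh. Uterine gain was expressed as percent of vehicle control, as mean ± SEM of at least six observations per group.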

Rattus norvegicus = organism: Rattus norvegicus; experiment: Percent inhibition of ethynylestradiol-induced uterine weight gain in ovariectomized immature rats; parameters: concentration or dose not given beside the values; details: concentration not given here

Compound | Weight [1] | RBA [2] | Weight [3] | Gain [4] | inhibition (Rattus norvegicus)
COc1ccc(NC(=O)C[C@@]2(C)C(C3CCc4cc(OC)ccc4C3)CC[C@@H]2OC(C)=O)cc1 (stereo not given in full) | 77.5 mg | < 0.001% | 70.7 mg | 282% | 20.2%
CCCNC(=O)C[C@@]1(C)C(C2CCc3cc(OC)ccc3C2)CC[C@@H]1OC(C)=O (stereo not given in full) | 67.2 mg | < 0.001% | 18.7 mg | 6.63% | 26.1%
COc1cccc(NC(=O)C[C@@]2(C)C(C3CCc4cc(OC)ccc4C3)CC[C@@H]2OC(C)=O)c1 (stereo not given in full) | 86 mg | < 0.001% | 84.9 mg | 428% | 15.6%
CCCCNC(=O)C[C@@]1(C)C(C2CCc3cc(OC)ccc3C2)CC[C@@H]1OC(C)=O (stereo not given in full) | 70.9 mg | < 0.001% | 40.7 mg | 133% | 22.1%
CCCCCNC(=O)C[C@@]1(C)C(C2CCc3cc(OC)ccc3C2)CC[C@@H]1OC(C)=O (stereo not given in full) | 75.3 mg | < 0.001% | 23.7 mg | 35.2% | 17.2%
CCCCCCCCNC(=O)C[C@@]1(C)C(C2CCc3cc(OC)ccc3C2)CC[C@@H]1OC(C)=O (stereo not given in full) | 95.9 mg | < 0.001% | 87 mg | 441% | 5.98%
CCCCCCCCCCCCNC(=O)C[C@@]1(C)C(C2CCc3cc(OC)ccc3C2)CC[C@@H]1OC(C)=O (stereo not given in full) | 90 mg | < 0.001% | 82.4 mg | 412% | 11.7%
COc1ccc2c(c1)CCC(C1CC[C@H](OC(C)=O)[C@@]1(C)CC(=O)NCc1ccccc1)C2 (stereo not given in full) | 87.7 mg | < 0.001% | 74.4 mg | 362% | 14%
COc1ccc2c(c1)CCC(C1CC[C@H](OC(C)=O)[C@@]1(C)CC(=O)NCCCc1ccccc1)C2 (stereo not given in full) | 83.6 mg | < 0.001% | 74.3 mg | 422% | 10%
COc1ccc2c(c1)CCC(C1CC[C@H](OC(C)=O)[C@@]1(C)CC(=O)NCCc1ccccc1)C2 (stereo not given in full) | 73 mg | < 0.001% | 19 mg | 8.57% | 6.41%
COc1ccc2c(c1)CCC(C1CC[C@H](OC(C)=O)[C@@]1(C)CC(=O)Nc1ccccc1)C2 (stereo not given in full) | 69 mg | < 0.001% | 18 mg | 2.91% | 11.5%
